From ChEMBL document CHEMBL1139657, “Isothiazoloquinolones containing functionalized aromatic hydrocarbons at the 7-position: synthesis and in vitro activity of a series of potent antibacterial agents with diminished cytotoxicity in human cells” (Bioorg Med Chem Lett, 2006) come the findings set out here.

Converted amounts (≈) assume the structure as drawn.

The subject of one test is HEp-2. Put plainly: Cytotoxicity against human Hep2 laryngeal carcinoma cell line. The format is functional.
For the next test, the system named is Escherichia coli. Description: Antimicrobial activity against Escherichia coli ATCC 25922. The format is functional. The gist of the method:
(§1)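 MIC taken as lowest concentration giving no visible bacterial growth after incubation at 37 °C for 18–24 h.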

In test [1] the test system is Staphylococcus aureus. Put plainly: Antimicrobial activity against Staphylococcus aureus ATCC 29213. The format is functional. The gist of the method: as §1
The test system of test [2] is Staphylococcus aureus. Description: Antimicrobial activity against methicillin-resistant Staphylococcus aureus 700699. The format is functional. The gist of the method:
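MIC taken as the lowest compound concentration preventing visible bacterial growth after incubation at 37 °C for 18–24 h.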

In the next test the target is DNA gyrase (Escherichia coli, UniProt P0AES4+P0AES6). Put plainly: Inhibitory activity against wild type Escherichia coli gyrase. The format is protein-complex assay.
Test [3] concerns the target DNA topoisomerase 4 subunit A (Staphylococcus aureus, UniProt P0C1U9). Description: Inhibitory activity against wild type Staphylococcus aureus topoisomerase 4.
Test [4] deals with DNA topoisomerase II (Homo sapiens) (UniProt P11388+Q02880). Description: Inhibitory activity against human topoisomerase 2. Format: protein assay.

Chain of DNA topoisomerase 4 subunit A (P0C1U9 whole entry): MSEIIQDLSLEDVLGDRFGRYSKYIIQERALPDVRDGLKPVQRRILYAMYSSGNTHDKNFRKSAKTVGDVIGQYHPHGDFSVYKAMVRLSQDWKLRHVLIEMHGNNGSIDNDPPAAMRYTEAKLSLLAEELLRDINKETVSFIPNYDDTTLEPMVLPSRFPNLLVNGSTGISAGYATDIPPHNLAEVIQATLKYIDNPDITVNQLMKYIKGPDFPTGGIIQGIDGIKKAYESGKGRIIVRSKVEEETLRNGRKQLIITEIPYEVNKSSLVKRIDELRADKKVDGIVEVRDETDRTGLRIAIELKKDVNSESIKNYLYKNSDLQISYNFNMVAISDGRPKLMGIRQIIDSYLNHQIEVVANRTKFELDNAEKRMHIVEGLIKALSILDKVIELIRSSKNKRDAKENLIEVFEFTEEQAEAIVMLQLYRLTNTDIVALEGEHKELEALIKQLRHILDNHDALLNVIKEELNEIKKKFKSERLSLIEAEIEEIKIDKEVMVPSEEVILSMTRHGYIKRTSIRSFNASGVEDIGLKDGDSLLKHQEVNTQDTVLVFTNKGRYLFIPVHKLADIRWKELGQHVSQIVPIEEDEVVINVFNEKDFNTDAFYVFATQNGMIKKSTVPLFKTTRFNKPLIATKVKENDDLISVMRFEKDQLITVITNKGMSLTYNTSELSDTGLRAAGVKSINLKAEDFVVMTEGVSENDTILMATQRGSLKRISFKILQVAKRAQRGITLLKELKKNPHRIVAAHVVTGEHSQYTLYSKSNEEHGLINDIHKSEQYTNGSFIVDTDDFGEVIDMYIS

The molecule `COc1ccccc1-c1cc2c(cc1F)c(=O)c1c(=O)[nH]sc1n2C1CC1` returned a CC50 in the test with HEp-2 above 84 µM. In addition, the minimum inhibitory concentration (MIC) in the test on Escherichia coli was determined as 2 µg/mL (≈ 5.23 µM); in the test on Staphylococcus aureus [1] it was 0.125 µg/mL (≈ 0.327 µM); against Staphylococcus aureus [2], 32 µg/mL (≈ 83.7 µM).

`COc1c(N2C[C@@H]3CCCN[C@@H]3C2)c(F)cc2c(=O)c(C(=O)O)cn(C3CC3)c12` [MOXIFLOXACIN] returned a CC50 in the test on HEp-2 above 100 µM. The MIC in the test on Escherichia coli came to 0.015 µg/mL (≈ 0.0374 µM); against Staphylococcus aureus [1], 0.06 µg/mL (≈ 0.149 µM); in the test on Staphylococcus aureus [2], 2 µg/mL (≈ 4.98 µM).

In the test on HEp-2, `O=c1[nH]sc2c1c(=O)c1cc(F)c(-c3ccccc3)cc1n2C1CC1` gave a half-maximal cytotoxic concentration (CC50) above 100 µM. Also, the MIC against Escherichia coli is 0.06 µg/mL (≈ 0.17 µM); in the test on Staphylococcus aureus [1], 0.004 µg/mL (≈ 0.0114 µM); in the test on Staphylococcus aureus [2] it was 16 µg/mL (≈ 45.4 µM).

As for `NCc1ccc(-c2cc3c(cc2F)c(=O)c2c(=O)[nH]sc2n3C2CC2)cc1`, the results for the IC50 (against DNA gyrase; in test [3]) were 0.1 µM and 1.5 µM, respectively. The molecule also came in with a CC50 with HEp-2 of 4 µM. The MIC turned out to be 0.015 µg/mL (≈ 0.0393 µM) in the test with Escherichia coli, 0.03 µg/mL (≈ 0.0787 µM) against Staphylococcus aureus [1] and 8 µg/mL (≈ 21 µM) in the test on Staphylococcus aureus [2].

Consider `COc1cc(-c2cc3c(cc2F)c(=O)c2c(=O)[nH]sc2n3C2CC2)ccc1O`, for which the CC50 with HEp-2 was found to be 4 µM. Also, the minimal inhibitory concentration (MIC) in the test on Escherichia coli was found to be 0.06 µg/mL (≈ 0.151 µM); in the test with Staphylococcus aureus [1] it was 0.001 µg/mL (≈ 0.00251 µM); in the test with Staphylococcus aureus [2], 0.125 µg/mL (≈ 0.314 µM).

In the test with HEp-2, `N#Cc1ccc(-c2cc3c(cc2F)c(=O)c2c(=O)[nH]sc2n3C2CC2)cc1` gave a CC50 above 100 µM. Also, the minimal inhibitory concentration (MIC) against Escherichia coli was 1 µg/mL (≈ 2.65 µM); in the test with Staphylococcus aureus [1] it was 0.03 µg/mL (≈ 0.0795 µM); against Staphylococcus aureus [2], 16 µg/mL (≈ 42.4 µM).

With `O=c1[nH]sc2c1c(=O)c1cc(F)c(-c3ccc(CO)cc3)cc1n2C1CC1`, the results for the half-maximal inhibitory concentration (IC50) (on DNA gyrase; in test [3]) were 0.9 µM and 41 µM, respectively. The molecule also came in with a 50% cytotoxic concentration (CC50) in the test on HEp-2 of 25 µM. Further, the MIC with Escherichia coli stood at 0.06 µg/mL (≈ 0.157 µM); with Staphylococcus aureus [1], 0.004 µg/mL (≈ 0.0105 µM); against Staphylococcus aureus [2], 4 µg/mL (≈ 10.5 µM).

For the molecule `O=c1[nH]sc2c1c(=O)c1cc(F)c(-c3ccc(O)cc3)cc1n2C1CC1`, the values for the IC50 (on DNA gyrase; in test [3]) were 0.8 µM and 25 µM, respectively. Also, the EC2 in test [4] came to 15 µM. The molecule further returned a CC50 with HEp-2 of 8 µM. In addition, the MIC came out at 0.03 µg/mL (≈ 0.0814 µM) in the test with Escherichia coli, 0.004 µg/mL (≈ 0.0109 µM) against Staphylococcus aureus [1] and 0.125 µg/mL (≈ 0.339 µM) against Staphylococcus aureus [2].

Regarding `Cc1cc(-c2cc3c(cc2F)c(=O)c2c(=O)[nH]sc2n3C2CC2)cc(C)c1O`, the values for the MIC in the test on Escherichia coli, in the test with Staphylococcus aureus [1] and in the test with Staphylococcus aureus [2] were 0.125 µg/mL (≈ 0.315 µM), 0.001 µg/mL (≈ 0.00252 µM) and 2 µg/mL (≈ 5.04 µM), respectively.

As for `O=c1[nH]sc2c1c(=O)c1cc(F)c(-c3ccc(C4CCCCN4)cc3)cc1n2C1CC1` (centres undefined), the IC50 at DNA gyrase is 1 µM; in test [3] it was 2.6 µM. The molecule also gave a CC50 in the test on HEp-2 of 4 µM. Besides, the MIC turned out to be 0.25 µg/mL (≈ 0.574 µM) against Escherichia coli, 0.125 µg/mL (≈ 0.287 µM) with Staphylococcus aureus [1] and 4 µg/mL (≈ 9.18 µM) in the test on Staphylococcus aureus [2].

For `NC(=O)c1cccc(-c2cc3c(cc2F)c(=O)c2c(=O)[nH]sc2n3C2CC2)c1`, the MIC was 0.125 µg/mL (≈ 0.316 µM) against Escherichia coli, 0.008 µg/mL (≈ 0.0202 µM) in the test on Staphylococcus aureus [1] and 2 µg/mL (≈ 5.06 µM) against Staphylococcus aureus [2].

In the test on HEp-2, `COc1cccc(-c2cc3c(cc2F)c(=O)c2c(=O)[nH]sc2n3C2CC2)c1` yielded a CC50 of 26 µM. In addition, the minimum inhibitory concentration (MIC) against Escherichia coli was 0.125 µg/mL (≈ 0.327 µM); with Staphylococcus aureus [1] it was 0.004 µg/mL (≈ 0.0105 µM); in the test on Staphylococcus aureus [2], 2 µg/mL (≈ 5.23 µM).

With `Nc1ccc(-c2cc3c(cc2F)c(=O)c2c(=O)[nH]sc2n3C2CC2)cc1`, the results for the 50% inhibitory concentration (IC50) (against DNA gyrase; in test [3]) were 0.3 µM and 12 µM, respectively. Further, the midpoint of cytotoxicity with HEp-2, the CC50, lay at 34 µM. In addition, the minimum inhibitory concentration (MIC) in the test with Escherichia coli came out at 0.06 µg/mL (≈ 0.163 µM); with Staphylococcus aureus [1], 0.004 µg/mL (≈ 0.0109 µM); against Staphylococcus aureus [2], 0.5 µg/mL (≈ 1.36 µM).

For the molecule `Nc1cc(-c2cc3c(cc2F)c(=O)c2c(=O)[nH]sc2n3C2CC2)ccc1F`, the IC50 against DNA gyrase was 0.3 µM; in test [3] it was 10 µM. The molecule also returned a CC50 in the test on HEp-2 of 28 µM. The values for the MIC against Escherichia coli, against Staphylococcus aureus [1] and against Staphylococcus aureus [2] were 0.125 µg/mL (≈ 0.324 µM), 0.008 µg/mL (≈ 0.0208 µM) and 0.5 µg/mL (≈ 1.3 µM), respectively.

`CC(=O)c1cccc(-c2cc3c(cc2F)c(=O)c2c(=O)[nH]sc2n3C2CC2)c1` showed a CC50 in the test on HEp-2 above 100 µM. Besides, the results for the MIC against Escherichia coli, against Staphylococcus aureus [1] and in the test on Staphylococcus aureus [2] were 0.125 µg/mL (≈ 0.317 µM), 0.004 µg/mL (≈ 0.0101 µM) and 2 µg/mL (≈ 5.07 µM), respectively.

As for `O=c1[nH]sc2c1c(=O)c1cc(F)c(-c3ccccc3F)cc1n2C1CC1`, in the test on HEp-2, the CC50 is above 100 µM. The MIC in the test with Escherichia coli is 0.125 µg/mL (≈ 0.337 µM); against Staphylococcus aureus [1] it was 0.015 µg/mL (≈ 0.0405 µM); in the test with Staphylococcus aureus [2], 8 µg/mL (≈ 21.6 µM).

As for `Nc1ccccc1-c1cc2c(cc1F)c(=O)c1c(=O)[nH]sc1n2C1CC1`, it took 46 µM to reach half-maximal cytotoxicity with HEp-2 (CC50). The figures for the MIC against Escherichia coli, in the test on Staphylococcus aureus [1] and with Staphylococcus aureus [2] were 0.125 µg/mL (≈ 0.34 µM), 0.03 µg/mL (≈ 0.0817 µM) and 64 µg/mL (≈ 174 µM), respectively.

In the test with HEp-2, `Cc1ccc(-c2cc3c(cc2F)c(=O)c2c(=O)[nH]sc2n3C2CC2)cc1N` gave a CC50 of 18 µM. Moreover, the values for the MIC in the test on Escherichia coli, against Staphylococcus aureus [1] and in the test with Staphylococcus aureus [2] were 0.125 µg/mL (≈ 0.328 µM), 0.008 µg/mL (≈ 0.021 µM) and 2 µg/mL (≈ 5.24 µM), respectively.

With `Nc1cccc(-c2cc3c(cc2F)c(=O)c2c(=O)[nH]sc2n3C2CC2)c1`, the IC50 amounted to 3.1 µM against DNA gyrase and 10 µM in test [3]. In addition, the CC50 in the test with HEp-2 was above 100 µM. The figures for the MIC against Escherichia coli, in the test on Staphylococcus aureus [1] and against Staphylococcus aureus [2] were 0.004 µg/mL (≈ 0.0109 µM), 0.008 µg/mL (≈ 0.0218 µM) and 8 µg/mL (≈ 21.8 µM), respectively.

A word on the CC50: it is the concentration at which the toxic effect on the cells reaches its halfway point. Read a low CC50 as greater toxicity to the cells. As usually defined, the MIC is the lowest concentration that inhibits growth of the organism. In general, IC50 refers to the concentration needed to halve the response being measured. A higher IC50 goes with weaker potency in that assay.
